# According to ChEMBL document CHEMBL1681752, “Discovery of novel (4-piperidinyl)-piperazines as potent and orally active acetyl-CoA carboxylase 1/2 non-selective inhibitors: F-Boc and triF-Boc groups are acid-stable bioisosteres for the Boc group” (Bioorg Med Chem, 2011):
# How the values were obtained:
# [1] = Metabolic stability in human liver microsomes assessed as compound recovery after 15 mins by LC-MS/MS; assay type: ADME, Microsome; settings: read-out: Stability
# Outline: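 Compound is incubated at 37 °C with 1 mg/mL human liver microsomes in phosphate buffer with an NADPH-generating system (glucose-6-phosphate, NADP, G6P dehydrogenase) plus MgCl2 and KCl. Levels at 0 and 15 min are measured by LC–MS/MS, and percent remaining is taken from their ratio.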
# [2] = Chemical stability of the compound in simulated gastric media assessed as compound recovery at pH 1.2 after 3 hrs by HPLC method; assay type: physicochemical; settings: read-out: Stability
# Outline: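 Acid stability: compound is held in aqueous solution at pH 1.2 for 3 h at 37 °C. Parent remaining is quantified by HPLC.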
# HepG2 = assay: Inhibition of fatty acid synthesis in human HepG2 cells assessed as [14C]acetate incorporation after 2 hrs by liquid scintillation counter; assay type: functional, cell-based; settings: HepG2, 2 h
# Outline: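 HepG2 cells are plated at 3 × 10^5/well and grown 48 h in DMEM/10% FBS. They are serum-starved 1 h in DMEM with 1.5% BSA, with or without compound. Radiolabelled acetate is added for 2 h. Cells are washed, then saponified with KOH for 2 h at 70 °C. After hexane washes and acidification to pH <2, fatty acids are extracted into hexane.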
# Acetyl-CoA carboxylase [3] = target: Acetyl-CoA carboxylase (Homo sapiens, UniProt Q13085+O00763); assay: Inhibition of human ACC1/2 assessed as [14C]malonyl-CoA synthesis; assay type: protein assay
# Outline: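 Enzyme source: human liver cytosol, ammonium sulfate precipitated (30%) and anion-exchange purified in MOPS pH 7.5 buffer. It is preincubated with compound or DMSO for 30 min at 37 °C in Tris acetate pH 7.5 buffer. Substrates are 2.12 mM ATP, 18.2 mM NaHCO3 and [14C]acetyl-CoA. Unreacted acetyl-CoA is converted to acetyl-carnitine and retained on cation-exchange resin, and eluted [14C]malonyl-CoA is counted. IC50 is the mean of at least two experiments.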
# Acetyl-CoA carboxylase [4] = target: Acetyl-CoA carboxylase (Rattus norvegicus, UniProt P11497+Q1HEC0); assay: Inhibition of rat ACC1/2 assessed as malonyl-CoA synthesis; assay type: protein assay
# Outline: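 Rat liver cytosolic ACC is preincubated with compound or DMSO for 30 min at 37 °C in Tris acetate pH 7.5 buffer. The reaction uses the liver-ACC substrate mix: 2.12 mM ATP, 18.2 mM NaHCO3 and [14C]acetyl-CoA. Residual acetyl-CoA is removed as acetyl-carnitine on cation-exchange resin, and [14C]malonyl-CoA in the eluate is counted. IC50 is the mean of at least two experiments.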
Structure (SMILES),remaining at 0.25 h [1],remaining at 3 h [2],IC50 (Acetyl-CoA carboxylase [3]),IC50 (Acetyl-CoA carboxylase [4]),IC50 (HepG2)
CCNC(=O)Nc1sc2ccccc2c1C(=O)N1CCN(C2CCN(C(=O)NC(C)(C)C)CC2)CC1,–,–,119 nM,–,775 nM
CCNC(=O)Nc1sc2ccccc2c1C(=O)N1CCN(C2CCN(C(=O)C3CCCCC3)CC2)CC1,–,–,81 nM,–,146 nM
CCNC(=O)Nc1sc2ccccc2c1C(=O)N1CCN(C2CCN(C(C)=O)CC2)CC1,–,–,1864 nM,–,–
CCNC(=O)Nc1sc2ccccc2c1C(=O)N1CCN(C2CCN(C(=O)OC(C)C)CC2)CC1,3%,–,28 nM,–,208 nM
CCNC(=O)Nc1sc2ccccc2c1C(=O)N1CCN(C2CCN(C(=O)OC3CCCCC3)CC2)CC1,–,–,76 nM,–,635 nM
CCCCC(=O)N1CCC(N2CCN(C(=O)c3c(NC(=O)NCC)sc4ccccc34)CC2)CC1,–,–,207 nM,–,–
CC(=O)N1CCC(C(=O)N2CCC(N3CCN(C(=O)c4cc(-c5ccc(C)cc5)nc(-c5ccc(C)cc5)c4)CC3)CC2)CC1,–,–,–,70 nM,–
CCNC(=O)Nc1sc2ccccc2c1C(=O)N1CCN(C2CCN(C(=O)OC3CCCC3)CC2)CC1,–,–,52 nM,–,512 nM
CCNC(=O)Nc1sc2ccccc2c1C(=O)N1CCN(C2CCN(C(=O)C(C)C)CC2)CC1,–,–,131 nM,–,–
CCNC(=O)Nc1sc2cc(C)ccc2c1C(=O)N1CCN(C2CCN(C(=O)OC(C)(C)CF)CC2)CC1,84%,–,32 nM,–,73 nM
CCNC(=O)Nc1sc2ccc(C)cc2c1C(=O)N1CCN(C2CCN(C(=O)OC(C)C)CC2)CC1,3%,–,32 nM,–,254 nM
CCNC(=O)Nc1sc2ccccc2c1C(=O)N1CCN(C2CCN(C(=O)CC(C)C)CC2)CC1,–,–,144 nM,–,–
CCNC(=O)Nc1sc2ccccc2c1C(=O)N1CCN(C2CCN(C(=O)CC)CC2)CC1,–,–,597 nM,–,–
CCNC(=O)Nc1sc2ccccc2c1C(=O)N1CCN(C2CCN(C(=O)OCC)CC2)CC1,–,–,55 nM,–,228 nM
CCCC(=O)N1CCC(N2CCN(C(=O)c3c(NC(=O)NCC)sc4ccccc34)CC2)CC1,–,–,242 nM,–,–
CCNC(=O)Nc1sc2ccccc2c1C(=O)N1CCN(C2CCN(C(=O)C3CCN(C(C)=O)CC3)CC2)CC1.O=C(O)/C=C\C(=O)O,–,–,74 nM,–,–
CCNC(=O)Nc1sc2cc(C)ccc2c1C(=O)N1CCN(C2CCN(C(=O)OC(C)C)CC2)CC1,77%,–,60 nM,–,628 nM
CCNC(=O)Nc1sc2ccccc2c1C(=O)N1CCN(C2CCN(C(=O)C3CCCC3)CC2)CC1.O=C(O)/C=C\C(=O)O,–,–,49 nM,–,309 nM
CC(=O)N1CCC(C(=O)N2CCC(N3CCN(C(=O)c4cc(-c5ccc(C)cc5)nc(-c5ccc6[nH]c(C)c(C)c6c5)c4)CC3)CC2)CC1,–,–,33 nM,–,294 nM

# Continued, in another order:
remaining at 0.25 h [1],remaining at 3 h [2],IC50 (Acetyl-CoA carboxylase [3]),IC50 (Acetyl-CoA carboxylase [4]),Structure (SMILES),IC50 (HepG2)
3%,98%,17 nM,–,CCNC(=O)Nc1sc2ccccc2c1C(=O)N1CCN(C2CCN(C(=O)OC(C)(C)CF)CC2)CC1,61 nM
13%,–,12 nM,–,CCNC(=O)Nc1sc2cccnc2c1C(=O)N1CCN(C2CCN(C(=O)OC(C)(C)C(F)(F)F)CC2)CC1,49 nM
5%,100%,31 nM,–,CCNC(=O)Nc1sc2ccccc2c1C(=O)N1CCN(C2CCN(C(=O)OC(C)(C)C(F)(F)F)CC2)CC1,81 nM
17%,–,62 nM,–,CCNC(=O)Nc1sc2cc(F)ccc2c1C(=O)N1CCN(C2CCN(C(=O)OC(C)(C)C(F)(F)F)CC2)CC1,–
–,–,175 nM,–,CCNC(=O)Nc1sc2ccccc2c1C(=O)N1CCN(C2CCN(C(=O)OC)CC2)CC1,–
29%,–,27 nM,–,CCNC(=O)Nc1sc2cc(OC)ccc2c1C(=O)N1CCN(C2CCN(C(=O)OC(C)(C)C(F)(F)F)CC2)CC1,67 nM
–,23%,24 nM,–,CCNC(=O)Nc1sc2ccccc2c1C(=O)N1CCN(C2CCN(C(=O)OC(C)(C)C)CC2)CC1,79 nM
3%,–,45 nM,–,CCNC(=O)Nc1sc2ncccc2c1C(=O)N1CCN(C2CCN(C(=O)OC(C)(C)C(F)(F)F)CC2)CC1,67 nM
67%,–,41 nM,–,CCNC(=O)Nc1sc2cnccc2c1C(=O)N1CCN(C2CCN(C(=O)OC(C)(C)C(F)(F)F)CC2)CC1,152 nM
–,–,117 nM,–,CCNC(=O)Nc1sc2ccncc2c1C(=O)N1CCN(C2CCN(C(=O)OC(C)(C)C(F)(F)F)CC2)CC1,–
–,–,109 nM,–,CCNC(=O)Nc1sc2ccccc2c1C(=O)N1CCN(C2CCN(C(=O)C(C)(C)C)CC2)CC1,450 nM
7%,–,98 nM,–,CCNC(=O)Nc1sc2cc(C(F)(F)F)ccc2c1C(=O)N1CCN(C2CCN(C(=O)OC(C)(C)C(F)(F)F)CC2)CC1,–
51%,–,38 nM,–,CCNC(=O)Nc1sc2cc(Cl)ccc2c1C(=O)N1CCN(C2CCN(C(=O)OC(C)(C)C(F)(F)F)CC2)CC1,–
